Assay results of several laboratories.
Each line is one published result; the experiments were not run side by side.
KDM1A: Lysine-specific histone demethylase 1A (KDM1A, Homo sapiens, UniProt O60341)
PDE5A: cGMP-specific 3',5'-cyclic phosphodiesterase (PDE5A, Homo sapiens, UniProt O76074)
PFF0160c: Dihydroorotate dehydrogenase (quinone), mitochondrial (PFF0160c, Plasmodium falciparum, UniProt Q08210)
PPO3: PPO3 (Agaricus bisporus, UniProt C7FF04)
AURKB: Aurora kinase B (AURKB, Homo sapiens, UniProt Q96GD4)
PARP1: Poly [ADP-ribose] polymerase 1 (PARP1, Homo sapiens, UniProt P09874)
MEP1A: Meprin A subunit alpha (MEP1A, Homo sapiens, UniProt Q16819)

`C#CCSc1nc(Sc2nnnn2-c2ccccc2)c2nnn(Cc3cccc(Cl)c3)c2n1` has an IC50 of 0.074 µM (KDM1A; enzyme activity; inhibitor; fluorescence).
With `COC(=O)[C@H]1Cc2c([nH]c3ccccc23)[C@H](c2ccc(OC)c(OC)c2)N1C(=O)CCl` the IC50 was over 10 µM (PDE5A; enzyme activity; inhibitor; FP).
With `CNCCOc1nc2nc(C)cc(Nc3ccc(S(F)(F)(F)(F)F)cc3)n2n1` the IC50 was over 10 µM (PFF0160c; enzyme activity; inhibitor).
`Cc1ccc(C(C)C)cc1NC(=O)COC(=O)c1ccc(O)cc1O` has an IC50 of 1.8 µM (PPO3; enzyme activity; inhibitor).
The IC50 of `CCN1C(=O)[C@@H]2Cc3c([nH]c4ccccc34)[C@@H](c3cccnc3)N2C1=O` is reported as 0.15 µM (PDE5A; enzyme activity; inhibitor; FP).
The IC50 of `Cc1ccc(COc2ccc3c(c2)NC(=C(C#N)C(=O)c2ccc(Cl)cc2Cl)NC3=O)cc1` is reported as 280 µM (Cytoplasmic dynein 1 heavy chain 1 (DYNC1H1, Homo sapiens, UniProt Q14204); ATPase activity; inhibitor).
For `Cc1cnc(Nc2ccc(N3CCN(C)CC3)cc2)nc1Nc1cccc(S(=O)(=O)NC(C)(C)C)c1`, the IC50 was 0.033 µM (AURKB; enzyme activity; inhibitor; mobility shift).
With `Nc1nc(N)c(N=Nc2ccc([N+](=O)[O-])cc2)c(N)n1` the IC50 was 40.6 µM (PPO3; enzyme activity; inhibitor; absorbance).
With `O=C(Nc1ccn(Cc2ccc(O)cc2C(F)(F)F)n1)c1c(F)cccc1F` the IC50 was over 10 µM (Transient receptor potential cation channel subfamily A member 1 (TRPA1, Homo sapiens, UniProt O75762); ion current; inhibitor).
The IC50 of `Cc1cc(Nc2ccc(Cl)cc2)n2nc(OCCN)nc2n1` is reported as over 10 µM (PFF0160c; enzyme activity; inhibitor).
`CC1Cc2ccccc2N1C(=O)NCCCCN(C)[C@@H]1Cc2cccc3[nH]c(=O)n(c23)C1` (mixture of isomers) gave an IC50 of 4.12 µM (5-hydroxytryptamine receptor 2A (HTR2A, Homo sapiens, UniProt P28223); ligand displacement; radioligand).
`Cc1ccc(C(C)C)cc1NC(=O)COC(=O)/C=C/c1ccccc1O` gave an IC50 of 1.81 µM (PPO3; enzyme activity; inhibitor).
`C#CCSc1nc(Sc2nnnn2-c2cccnc2)c2nnn(Cc3ccccc3Cl)c2n1` gave an IC50 of 0.127 µM (KDM1A; enzyme activity; inhibitor; fluorescence).
For `Cc1cc(Nc2ccc(C(F)(F)F)cc2)c2ccccc2n1`, the IC50 was 0.98 µM (PFF0160c; enzyme activity; inhibitor).
The IC50 of `CC(C)(C)N1C(=O)[C@H]2Cc3c([nH]c4ccccc34)[C@@H](c3cccnc3)N2C1=O` is reported as 0.41 µM (PDE5A; enzyme activity; inhibitor; FP).
`O=C(c1ccc2ccncc2c1)N1CCC2CC1CN2C(=O)c1n[nH]c(=O)c2ccccc12` (stereo not drawn) has an IC50 of 1.42 µM (PARP1; enzyme activity; inhibitor).
`O=C(O)CCCC(=O)N1CCN(C(=O)c2cc(Cc3n[nH]c(=O)c4ccccc34)ccc2F)CC1` has an IC50 of 0.0067 µM (PARP1; enzyme activity; inhibitor).
`Cc1cc(Nc2ccc(Cl)cc2)n2nc(CN)nc2n1` has an IC50 of over 10 µM (PFF0160c; enzyme activity; inhibitor).
For `CC(C)(C)n1nc(-c2cnc3cc(OC4CC4)ccc3c2)c(C(N)=O)c1N`, the IC50 was over 10 µM (AURKB; cell-free assay; inhibitor).
`COc1cc2c(cc1OC)-c1c/c(=N\c3c(C)cc(C)cc3C)n(C)c(=O)n1CC2` has an IC50 of 3.4 µM (PDE5A; enzyme activity; inhibitor; FP).
`COc1ccc(N=Nc2c(N)nc(N)nc2N)cc1` gave an IC50 of 43.8 µM (PPO3; enzyme activity; inhibitor; absorbance).
For `C[S+]([O-])c1ccc(-c2nc(-c3ccncc3)c(-c3ccc(F)cc3)[nH]2)cc1` (stereo not drawn), the IC50 was over 10 µM (Serine/threonine-protein kinase A-Raf (ARAF, Homo sapiens, UniProt P10398); enzyme activity; inhibitor; lysate).
`CC(C)C[C@H]1CC(=O)N2CCC[C@H]2C(=O)N[C@@H](CCCCCC(=O)NO)C(=O)N[C@@H](Cc2c[nH]c3ccccc23)C(=O)N1` gave an IC50 of 0.0035 µM (Histone deacetylase 2 (HDAC2, Homo sapiens, UniProt Q92769); enzyme activity; inhibitor).
For `COc1ccc([C@@H]2c3[nH]c4ccccc4c3C[C@H]3C(=O)N(C(C)(C)C)C(=O)N23)cc1OC`, the IC50 was 6.21 µM (PDE5A; enzyme activity; inhibitor; FP).
For `N[C@@]1(C(=O)O)CC[C@]12CC[C@H]2C(=O)O`, the IC50 was 18000 µM (Glutamate racemase (Helicobacter pylori J99, UniProt Q9ZLT0); enzyme activity; inhibitor).
With `CN1CCN(c2ccc(Nc3ncc4cc(C#N)c(=O)n(C5CCCC5)c4n3)cc2)CC1` the IC50 was 0.638 µM (Tyrosine-protein kinase TXK (TXK, Homo sapiens, UniProt P42681); enzyme activity; inhibitor).
The IC50 of `COc1ccc(C2=NN(C3CCCCCC3)C(=O)[C@@H]3CC=CC[C@H]23)cc1-c1ccc(C(N)=O)cc1` (relative stereo) is reported as over 10 µM (PDE5A; enzyme activity; inhibitor).
The IC50 of `Cc1cnc(-c2ccc(-c3ccc(NC(=O)Nc4c(F)cc(F)cc4F)cc3F)c3c2C(=O)NC3)[nH]1` is reported as 0.0037 µM (AURKB; enzyme activity; inhibitor).
`Cc1cc(Nc2ccc(Cl)cc2)n2nc(CN(C)C)nc2n1` has an IC50 of over 10 µM (PFF0160c; enzyme activity; inhibitor).
The IC50 of `O=C1[C@@H]2Cc3c([nH]c4ccccc34)[C@@H](c3cccnc3)N2C(=O)N1c1ccc(Cl)cc1` is reported as 1.25 µM (PDE5A; enzyme activity; inhibitor; FP).
With `Cc1ccc(C(C)C)cc1NC(=O)COC(=O)c1cccc(O)c1` the IC50 was 11 µM (PPO3; enzyme activity; inhibitor).
`O=C(CCN(Cc1cccnc1)Cc1ccc2c(c1)OCO2)NO` has an IC50 of 0.464 µM (MEP1A; enzyme activity; inhibitor).
The IC50 of `CCN1C(=O)[C@@H]2Cc3c([nH]c4ccccc34)[C@@H](c3ccc(OC)c(OC)c3)N2C1=O` is reported as 13.7 µM (PDE5A; enzyme activity; inhibitor; FP).
With `CCCCc1ccc(-c2ccc(-c3cc(C(=O)O)c4ccc(OC)cc4n3)o2)cc1` the IC50 was over 150 µM (Eukaryotic initiation factor 4A-I (EIF4A1, Homo sapiens, UniProt P60842); ATPase activity; inhibitor; absorbance).
With `Cc1cc(Nc2ccc(Cl)cc2)n2[nH]c(=O)nc2n1` the IC50 was over 10 µM (PFF0160c; enzyme activity; inhibitor).
For `CN1C(=O)c2c(nn(Cc3ccc(-c4cccc(F)n4)cc3)c2Nc2ccccc2)N2C1=N[C@@H]1CCC[C@@H]12`, the IC50 was over 0.1 µM (PDE5A; enzyme activity; inhibitor).
`CNCCc1nc2nc(C)cc(Nc3cccc(Cl)c3)n2n1` has an IC50 of over 10 µM (PFF0160c; enzyme activity; inhibitor).
`CC(=O)N[C@@H](CC(=O)O)C(=O)N[C@@H](CCC(=O)O)C(=O)N[C@H](C(=O)N[C@H](C=O)CC(=O)O)C(C)C` has an IC50 of 0.0232 µM (Caspase-6 (CASP6, Homo sapiens, UniProt P55212); enzyme activity; inhibitor).
`Cc1cc(Nc2cccc(Cl)c2)n2nc(CN(C)C)nc2n1` has an IC50 of over 10 µM (PFF0160c; enzyme activity; inhibitor).
With `CC(=O)Nc1ccc(N=Nc2c(N)nc(N)nc2N)cc1` the IC50 was 29.8 µM (PPO3; enzyme activity; inhibitor; absorbance).
The IC50 of `O=C(CCN(Cc1ccncc1)Cc1ccc(Cl)c(O)c1F)NO` is reported as 0.646 µM (MEP1A; enzyme activity; inhibitor).
`CNCCOc1nc2nc(C)cc(Nc3ccc(C(F)(F)F)cc3)n2n1` has an IC50 of over 10 µM (PFF0160c; enzyme activity; inhibitor).
